How the values were obtained:
A (adenosine) = assay: NIMH-PDSP binding affinity panel; conditions: read-out: affinity
NOP = NOP (Homo sapiens, UniProt P41146); assay: NIMH-PDSP binding affinity panel
SERT = SERT (Homo sapiens, UniProt P31645); assay: NIMH-PDSP binding affinity panel
DAT = DAT (Homo sapiens, UniProt Q01959); assay: NIMH-PDSP binding affinity panel
cancer animal models = conditions: variety of cancer animal models; cited from earlier work
I = assay: NIMH-PDSP binding affinity panel; conditions: read-out: affinity
mGluR = assay: NIMH-PDSP binding affinity panel; conditions: read-out: affinity, metabotropic glutamate receptors
NET = NET (Homo sapiens, UniProt P23975); assay: NIMH-PDSP binding affinity panel
KOP = KOP (Homo sapiens, UniProt P41145); assay: NIMH-PDSP binding affinity panel
PKC = assay: NIMH-PDSP binding affinity panel; conditions: read-out: affinity, protein kinase C
5-HT1A-1E = assay: NIMH-PDSP binding affinity panel; conditions: read-out: affinity
CB1, CB2 = assay: NIMH-PDSP binding affinity panel; conditions: read-out: affinity; CB1, CB2 cannabinoid
AMPA = assay: NIMH-PDSP binding affinity panel; conditions: read-out: affinity
[1] = over 100 cancer patients including GBM; cited from earlier work
M (muscarinic) = assay: NIMH-PDSP binding affinity panel; conditions: read-out: affinity
HERG = HERG (Homo sapiens, UniProt Q12809); assay: NIMH-PDSP binding affinity panel
D1-D5 = assay: NIMH-PDSP binding affinity panel; conditions: read-out: affinity; D1-D5 dopamine
α2A-2C = assay: NIMH-PDSP binding affinity panel; conditions: read-out: affinity
Ca+ channel = assay: NIMH-PDSP binding affinity panel; conditions: read-out: affinity
GABA = assay: NIMH-PDSP binding affinity panel; conditions: read-out: affinity
Na + channel = assay: NIMH-PDSP binding affinity panel; conditions: read-out: affinity
β1–3 = assay: NIMH-PDSP binding affinity panel; conditions: read-out: affinity
[2] = biological target: EP (prostanoid receptors); assay: NIMH-PDSP binding affinity panel; conditions: read-out: affinity
BZP (benzodiazepine) = assay: NIMH-PDSP binding affinity panel; conditions: read-out: affinity
KA (kainate) = assay: NIMH-PDSP binding affinity panel; conditions: read-out: affinity
σ2 = σ2 (Homo sapiens, UniProt Q5BJF2); assay: NIMH-PDSP binding affinity panel
MDR1 = MDR1 (Homo sapiens, UniProt P08183); assay: NIMH-PDSP binding affinity panel
α1A-1C = assay: NIMH-PDSP binding affinity panel; conditions: read-out: affinity
NT (neurotrophin) = assay: NIMH-PDSP binding affinity panel; conditions: read-out: affinity
NK (neurokinin) = assay: NIMH-PDSP binding affinity panel; conditions: read-out: affinity
H1 = H1 (Homo sapiens, UniProt P35367); assay: NIMH-PDSP binding affinity panel
5-HT2A-2C = assay: NIMH-PDSP binding affinity panel; conditions: read-out: affinity
smoothened = smoothened (Homo sapiens, UniProt Q99835); assay: NIMH-PDSP binding affinity panel
DOR = DOR (Homo sapiens, UniProt P41143); assay: NIMH-PDSP binding affinity panel
[3] = biological target: all other tested biogenic brain receptors, transporters, enzymes, and protein targets; assay: NIMH-PDSP binding affinity panel; conditions: all other tested targets except H4R and σ1R
PBR = PBR (Homo sapiens, UniProt P30536); assay: NIMH-PDSP binding affinity panel
5-HT3-7 = assay: NIMH-PDSP binding affinity panel; conditions: read-out: affinity
NMΔA = assay: NIMH-PDSP binding affinity panel; conditions: read-out: affinity
VMAT 1,2 = assay: NIMH-PDSP binding affinity panel; conditions: read-out: affinity; VMAT 1,2, vesicular monoamine transporter
oxytocin = oxytocin (Homo sapiens, UniProt P30559); assay: NIMH-PDSP binding affinity panel
[4] = rodents, blood; cited from earlier work
brain MT [5] = assay: microPET imaging in mice, baseline and blocking; assay type: in vivo, athymic nude male mice
Outline: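 Mice were anaesthetised and transmission-scanned on a Trifoil PET/CT. The [11C] tracer (50 ± 10 μCi) was given by tail vein, followed by 60 min dynamic acquisition. Images were reconstructed with attenuation correction, Fourier rebinning and filtered back-projection, and summed over 0–60 min. In blocking scans, unlabelled test compound (5 mg/kg iv) was given before the tracer, with n = 3.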

[6] = Stability in ethanol–saline formulation; assay type: physicochemical; conditions: 5% ethanol–saline formulation, sterile conditions, 4 h, n = 4
Outline: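 The stability of the [11C]-labelled test compound was checked by reverse-phase HPLC with photodiode-array and sodium iodide radioactivity detectors.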

[7] = Baseline ex vivo biodistribution; assay type: in vivo, male white mice; conditions: mouse brain, followed by gradual washout
MT = assay: Blocking biodistribution with cold MPC-6827; assay type: in vivo, male white mice
Outline: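 This was a blocking biodistribution. Unlabelled test compound (5 mg/kg iv) was given 20 min before tail-vein injection of the [11C] tracer at 100 ± 20 μCi in 10% ethanol–saline, with no anaesthesia. Tissues were harvested at 30 min, gamma-counted and expressed as %ID/g, with n = 3. Specific binding was taken from blocked versus baseline uptake.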

[8] = Lipophilicity by shake flask method; assay type: physicochemical; conditions: 1-octanol / phosphate buffer, n = 4
Outline: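 The [11C]-labelled test compound was partitioned between 1-octanol and freshly prepared phosphate buffer by shake flask, and the result expressed as log Poct/water.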

brain MT [9] = assay: microPET imaging in rats; assay type: in vivo; conditions: male Sprague—Dawley rats, n = 2
Outline: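 Anaesthetised Sprague–Dawley rats (n = 2) were transmission-scanned on a Trifoil PET/CT. The [11C] tracer (100 ± 20 μCi) was injected into the tail vein and acquired for 60 min. Reconstruction used attenuation correction, Fourier rebinning and filtered back-projection, and images were summed over 0–60 min.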

[10] = 30 min, MPC-6827 5 mg/kg iv 20 min prior to radioligand, n = 3

Sequence of PBR (P30536 whole entry, species assumed): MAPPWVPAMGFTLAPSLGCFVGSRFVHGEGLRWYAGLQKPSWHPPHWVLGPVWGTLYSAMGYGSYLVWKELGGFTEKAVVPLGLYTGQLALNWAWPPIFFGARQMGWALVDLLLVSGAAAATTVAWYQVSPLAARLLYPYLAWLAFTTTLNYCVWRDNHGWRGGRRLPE
Sequence of NET (P23975 whole entry): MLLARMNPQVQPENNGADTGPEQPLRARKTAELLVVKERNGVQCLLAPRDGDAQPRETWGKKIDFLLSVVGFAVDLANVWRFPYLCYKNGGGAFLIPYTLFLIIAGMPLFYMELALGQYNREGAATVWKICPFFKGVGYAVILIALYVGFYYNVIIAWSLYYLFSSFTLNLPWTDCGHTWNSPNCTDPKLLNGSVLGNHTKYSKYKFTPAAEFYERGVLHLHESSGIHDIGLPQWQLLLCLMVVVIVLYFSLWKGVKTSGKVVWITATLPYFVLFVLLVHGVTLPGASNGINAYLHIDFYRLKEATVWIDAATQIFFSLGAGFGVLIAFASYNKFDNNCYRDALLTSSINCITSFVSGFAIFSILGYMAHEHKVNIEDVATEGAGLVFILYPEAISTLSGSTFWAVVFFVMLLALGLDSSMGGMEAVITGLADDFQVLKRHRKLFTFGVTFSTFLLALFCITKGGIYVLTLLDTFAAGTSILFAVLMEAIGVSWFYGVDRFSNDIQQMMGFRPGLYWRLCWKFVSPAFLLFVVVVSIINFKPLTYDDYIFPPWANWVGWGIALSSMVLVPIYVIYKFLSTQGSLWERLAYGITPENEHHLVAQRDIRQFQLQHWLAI
Sequence of DAT (Q01959 whole entry, species assumed): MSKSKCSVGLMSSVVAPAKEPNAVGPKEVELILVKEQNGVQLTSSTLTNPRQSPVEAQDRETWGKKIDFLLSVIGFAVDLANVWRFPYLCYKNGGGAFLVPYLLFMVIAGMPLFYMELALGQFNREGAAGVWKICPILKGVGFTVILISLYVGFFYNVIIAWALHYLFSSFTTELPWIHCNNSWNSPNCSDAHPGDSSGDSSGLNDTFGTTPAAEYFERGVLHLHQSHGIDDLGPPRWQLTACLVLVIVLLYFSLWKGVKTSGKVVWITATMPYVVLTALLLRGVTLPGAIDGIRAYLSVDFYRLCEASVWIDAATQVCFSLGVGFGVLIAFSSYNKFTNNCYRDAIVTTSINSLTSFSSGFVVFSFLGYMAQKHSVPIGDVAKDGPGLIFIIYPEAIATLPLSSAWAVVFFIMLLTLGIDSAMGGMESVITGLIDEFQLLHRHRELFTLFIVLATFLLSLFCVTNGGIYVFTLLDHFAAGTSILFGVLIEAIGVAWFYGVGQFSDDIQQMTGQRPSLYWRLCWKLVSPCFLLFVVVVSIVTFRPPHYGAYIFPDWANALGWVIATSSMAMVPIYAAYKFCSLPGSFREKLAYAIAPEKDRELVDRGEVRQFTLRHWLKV
Sequence of NOP (P41146 whole entry): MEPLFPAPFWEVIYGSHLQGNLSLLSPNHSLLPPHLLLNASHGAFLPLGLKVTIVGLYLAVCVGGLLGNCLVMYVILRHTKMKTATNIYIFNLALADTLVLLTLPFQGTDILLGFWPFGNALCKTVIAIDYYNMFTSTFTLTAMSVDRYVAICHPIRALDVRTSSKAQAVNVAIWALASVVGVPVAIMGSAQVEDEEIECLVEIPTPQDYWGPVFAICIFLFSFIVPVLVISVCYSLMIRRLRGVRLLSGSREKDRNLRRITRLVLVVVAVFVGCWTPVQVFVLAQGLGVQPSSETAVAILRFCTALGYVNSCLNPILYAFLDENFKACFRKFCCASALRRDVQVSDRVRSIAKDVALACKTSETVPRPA
Sequence of smoothened (Q99835 28-787): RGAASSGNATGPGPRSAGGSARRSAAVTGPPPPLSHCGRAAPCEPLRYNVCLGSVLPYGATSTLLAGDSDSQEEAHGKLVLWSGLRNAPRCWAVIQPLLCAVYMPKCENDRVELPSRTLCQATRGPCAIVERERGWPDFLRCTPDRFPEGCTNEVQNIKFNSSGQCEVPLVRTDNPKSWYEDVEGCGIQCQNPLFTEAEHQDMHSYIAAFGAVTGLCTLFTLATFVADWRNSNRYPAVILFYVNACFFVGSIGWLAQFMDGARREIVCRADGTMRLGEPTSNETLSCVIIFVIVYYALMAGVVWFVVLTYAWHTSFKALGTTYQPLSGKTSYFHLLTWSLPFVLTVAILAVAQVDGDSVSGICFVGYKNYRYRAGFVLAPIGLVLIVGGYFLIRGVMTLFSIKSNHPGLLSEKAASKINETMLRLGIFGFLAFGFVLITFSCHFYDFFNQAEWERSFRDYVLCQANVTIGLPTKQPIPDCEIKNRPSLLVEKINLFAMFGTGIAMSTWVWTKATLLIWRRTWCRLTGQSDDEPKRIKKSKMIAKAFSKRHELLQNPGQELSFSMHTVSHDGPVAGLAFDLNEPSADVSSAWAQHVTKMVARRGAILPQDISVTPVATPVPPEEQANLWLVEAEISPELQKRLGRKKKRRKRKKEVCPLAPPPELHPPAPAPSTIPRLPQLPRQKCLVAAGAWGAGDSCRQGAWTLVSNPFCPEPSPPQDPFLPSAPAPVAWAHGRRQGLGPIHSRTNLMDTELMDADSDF
Sequence of DOR (P41143 whole entry): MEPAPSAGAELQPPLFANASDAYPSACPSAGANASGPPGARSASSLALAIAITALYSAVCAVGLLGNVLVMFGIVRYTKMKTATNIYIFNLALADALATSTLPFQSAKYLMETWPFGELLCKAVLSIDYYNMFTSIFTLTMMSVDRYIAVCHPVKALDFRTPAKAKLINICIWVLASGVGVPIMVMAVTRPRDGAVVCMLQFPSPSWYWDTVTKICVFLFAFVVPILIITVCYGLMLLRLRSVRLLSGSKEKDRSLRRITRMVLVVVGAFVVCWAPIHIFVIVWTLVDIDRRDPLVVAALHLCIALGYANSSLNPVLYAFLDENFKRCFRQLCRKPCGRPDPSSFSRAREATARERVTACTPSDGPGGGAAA
Sequence of oxytocin (P30559 whole entry): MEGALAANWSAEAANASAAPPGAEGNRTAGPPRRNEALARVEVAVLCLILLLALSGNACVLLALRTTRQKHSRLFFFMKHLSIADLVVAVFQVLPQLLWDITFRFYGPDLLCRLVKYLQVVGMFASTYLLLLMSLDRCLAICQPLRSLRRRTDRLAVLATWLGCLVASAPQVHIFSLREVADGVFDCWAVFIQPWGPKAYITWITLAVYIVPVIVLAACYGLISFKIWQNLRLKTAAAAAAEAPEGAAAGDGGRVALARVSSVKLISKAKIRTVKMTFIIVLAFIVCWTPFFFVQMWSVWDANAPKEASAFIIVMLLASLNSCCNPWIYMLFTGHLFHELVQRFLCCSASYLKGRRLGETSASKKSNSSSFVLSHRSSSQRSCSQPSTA
Sequence of HERG (Q12809 whole entry): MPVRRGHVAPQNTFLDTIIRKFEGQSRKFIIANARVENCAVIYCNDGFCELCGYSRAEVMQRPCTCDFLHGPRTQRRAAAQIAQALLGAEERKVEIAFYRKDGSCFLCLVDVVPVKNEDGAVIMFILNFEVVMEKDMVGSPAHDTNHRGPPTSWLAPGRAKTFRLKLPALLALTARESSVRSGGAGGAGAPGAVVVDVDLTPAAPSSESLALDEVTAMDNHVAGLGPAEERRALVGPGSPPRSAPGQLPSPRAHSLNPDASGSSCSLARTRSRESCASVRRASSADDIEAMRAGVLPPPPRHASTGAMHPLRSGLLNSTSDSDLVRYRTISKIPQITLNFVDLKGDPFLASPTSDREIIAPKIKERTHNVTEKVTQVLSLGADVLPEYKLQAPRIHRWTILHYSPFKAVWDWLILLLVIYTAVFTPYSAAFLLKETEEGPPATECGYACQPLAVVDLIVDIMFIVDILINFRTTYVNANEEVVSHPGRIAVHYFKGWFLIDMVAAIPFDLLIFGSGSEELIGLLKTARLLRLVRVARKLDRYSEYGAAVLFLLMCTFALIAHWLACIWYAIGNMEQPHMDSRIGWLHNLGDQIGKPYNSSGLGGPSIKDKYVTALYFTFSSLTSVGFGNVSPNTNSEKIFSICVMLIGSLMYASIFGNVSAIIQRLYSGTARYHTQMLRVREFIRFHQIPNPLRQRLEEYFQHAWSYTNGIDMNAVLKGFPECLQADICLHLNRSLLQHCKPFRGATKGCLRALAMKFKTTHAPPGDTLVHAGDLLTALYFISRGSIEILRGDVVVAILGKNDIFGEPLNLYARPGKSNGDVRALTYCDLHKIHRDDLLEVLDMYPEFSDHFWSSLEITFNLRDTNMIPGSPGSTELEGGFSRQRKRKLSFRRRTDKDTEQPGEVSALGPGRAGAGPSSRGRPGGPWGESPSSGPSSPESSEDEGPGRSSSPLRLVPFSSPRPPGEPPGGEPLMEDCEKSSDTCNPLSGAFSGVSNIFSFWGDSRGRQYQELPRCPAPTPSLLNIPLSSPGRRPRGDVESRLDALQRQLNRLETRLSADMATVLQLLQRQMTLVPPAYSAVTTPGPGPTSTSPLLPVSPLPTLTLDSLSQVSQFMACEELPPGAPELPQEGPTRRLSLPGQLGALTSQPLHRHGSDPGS
Sequence of σ2 (Q5BJF2 whole entry): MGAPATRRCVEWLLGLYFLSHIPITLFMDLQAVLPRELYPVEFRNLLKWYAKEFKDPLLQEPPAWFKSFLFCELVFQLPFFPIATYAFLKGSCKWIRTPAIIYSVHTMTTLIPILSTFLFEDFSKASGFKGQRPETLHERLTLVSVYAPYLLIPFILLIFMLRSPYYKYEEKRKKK

COc1ccc(N(C)c2nc(C)nc3ccccc23)cc1 [MPC-6827]
Ki (A (adenosine)): > 10 µM | Ki (NOP): > 10 µM | Ki (SERT): > 10 µM | Ki (DAT): > 10 µM | tumor growth in cancer animal models (cancer animal models): suppression of tumor growth | Ki (I): > 10 µM | Ki (mGluR): > 10 µM | Ki (NET): > 10 µM | Ki (KOP): > 10 µM | Ki (PKC): > 10 µM | Ki (5-HT1A-1E): > 10 µM | Ki (CB1, CB2): > 10 µM | Ki (AMPA): > 10 µM | safety in human subjects [1]: proven to be safe | Ki (M (muscarinic)): > 10 µM | Ki (HERG): > 10 µM | Ki (D1-D5): > 10 µM | Ki (α2A-2C): > 10 µM | Ki (Ca+ channel): > 10 µM | Ki (GABA): > 10 µM | Ki (Na + channel): > 10 µM | Ki (β1–3): > 10 µM | Ki [2]: > 10 µM | Ki (BZP (benzodiazepine)): > 10 µM | Ki (KA (kainate)): > 10 µM | Ki (σ2): > 10 µM | Ki (MDR1): > 10 µM | Ki (α1A-1C): > 10 µM | Ki (NT (neurotrophin)): > 10 µM | Ki (NK (neurokinin)): > 10 µM | Ki (H1): > 10 µM | Ki (5-HT2A-2C): > 10 µM | Ki (smoothened): > 10 µM | Ki (DOR): > 10 µM | Ki [3]: > 10 µM | Ki (PBR): > 10 µM | Ki (5-HT3-7): > 10 µM | Ki (NMΔA): > 10 µM | Ki (VMAT 1,2): > 10 µM | Ki (oxytocin): > 10 µM | plasma binding [4]: 98.2%

Cc1nc(N(C)c2ccc(O[11CH3])cc2)c2ccccc2n1 [[^11C]MPC-6827]
BBB penetration and brain retention (microPET) (brain MT [5]; athymic nude male mice, n = 3, 0–60 min): penetrates the BBB and shows excellent retention in mouse brain | radioligand binding in thyroid or salivary gland during blocking (microPET) (brain MT [5]; blocking with 5 mg/kg MPC-6827, mice): displaced | blocking of brain activity (microPET) (brain MT [5]; iv 5 mg/kg unlabeled MPC-6827, n = 3): substantially blocked | stability in formulation [6]: stable | time of peak brain activity [7]: 5 min | specific binding in brain (MT; [10]): 70% | specific binding in heart (MT; [10]): 16% | specific binding in lungs (MT; [10]): 30% | specific binding in muscles (MT; [10]): 60% | specific binding in pancreas (MT; [10]): 20% | specific binding in the rest of the tested regions (MT; 30 min, regions other than brain, muscles, spleen, lungs, pancreas, heart): no significant specific binding | displacement of kidney and liver binding (MT; blocking with cold MPC-6827, mice): not displaced | ratio of specific to nonspecific binding in brain relative to muscle (MT; brain vs muscle, Figure 1B): 10 times | log Poct/water [8]: 3.8 | BBB penetration and brain retention (microPET) (brain MT [9]): BBB penetration and excellent retention

From publication PMC6637745 (Journal of medicinal chemistry, 2018)
